Reference: ChEMBL document CHEMBL1129493 (J Med Chem, 1996)
Values after ≈ are worked out from the molar mass of the structure shown. Active and inactive are the calls of the source.

Columns and labels:
Candida albicans = experiment: Minimum inhibitory concentration evaluated against Candida albicans; assay type: functional
Dihydrofolate reductase [1] = target: T1, Dihydrofolate reductase (Candida albicans, UniProt P22906); experiment: Inhibition of Dihydrofolate reductase enzyme from Candida albicans
T1 sequence (P22906 whole entry): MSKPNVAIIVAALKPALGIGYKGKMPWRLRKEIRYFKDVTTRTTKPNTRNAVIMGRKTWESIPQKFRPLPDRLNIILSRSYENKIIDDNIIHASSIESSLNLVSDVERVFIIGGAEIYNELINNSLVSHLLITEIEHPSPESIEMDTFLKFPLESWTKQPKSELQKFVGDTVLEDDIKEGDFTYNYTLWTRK

Dihydrofolate reductase [2] = target: T2, Dihydrofolate reductase (Homo sapiens, UniProt P00374); experiment: Inhibition of human recombinant Dihydrofolate reductase enzyme
T2 sequence (P00374 whole entry): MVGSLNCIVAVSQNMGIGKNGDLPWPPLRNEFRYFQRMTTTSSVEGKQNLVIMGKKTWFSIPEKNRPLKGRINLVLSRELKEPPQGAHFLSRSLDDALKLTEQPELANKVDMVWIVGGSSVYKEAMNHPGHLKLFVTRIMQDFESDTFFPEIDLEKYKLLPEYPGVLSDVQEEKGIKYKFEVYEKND

HCT-8 = experiment: Activity was evaluated against HCT-8 tumor cells; assay type: functional, cell-based; conditions: Homo sapiens
How it was run: (§1)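 Cytotoxicity was read by MTT dye reduction for suspension cultures or sulforhodamine B for monolayer cultures. For reversal of multidrug resistance, reserpine was added as reversing agent ([…] as printed).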

KB [3] = experiment: Cytotoxic activity was evaluated against KBV-1 cells in presence of reserpine; assay type: functional, Homo sapiens; how it was run: as §1
KB [4] = experiment: Cytotoxic activity was evaluated against KBV-1 cells; assay type: functional, Homo sapiens; how it was run: as §1
MCF7 [5] = experiment: Cytotoxic activity was evaluated against MCF-7 cells; assay type: functional, Homo sapiens; how it was run: as §1
MCF7 [6] = experiment: Cytotoxic activity was evaluated against MCF-7/ADR cells; assay type: functional, Homo sapiens; how it was run: as §1
MCF7 [7] = experiment: Cytotoxic activity was evaluated against MCF-7/ADR+Reserpine cells; assay type: functional, Homo sapiens; how it was run: as §1
KB 3-1 = experiment: Cytotoxic activity was evaluated against KB3-1 cells; assay type: functional, Homo sapiens; how it was run: as §1
P388 [8] = experiment: Cytotoxic activity was evaluated against P388D1/ADR cells; assay type: functional, Mus musculus; how it was run: as §1
P388 [9] = experiment: Cytotoxic Activity was evaluated against P388D1 cells; assay type: functional, Mus musculus; how it was run: as §1
P388 [10] = experiment: Cytotoxic activity was evaluated against P388/ADR + reserpine cells; assay type: functional, Mus musculus; how it was run: as §1
Mus musculus [11] = species: Mus musculus; experiment: Effect on Pneumocystis carinii pneumonia in SCID mice; assay type: functional
How it was run: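 SCID mice (10-11/group) were dosed prophylactically once daily from day 1 postinfection, 42 doses. Test drug in D5W was given ip, then leucovorin 12 mg/kg sc 30 min later. Trimethoprim 50 mg/kg plus sulfamethoxazole 250 mg/kg was given orally, and controls received D5W ip and sc. Lung impression smears were taken 24 h after the last dose and stained by immunofluorescence. Infection was scored 0-4 semilogarithmically, reported as mean ± SEM and as infected/total mice.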

Mus musculus [12] = species: Mus musculus; experiment: Number of mice infected to tat of total number of mice ([…]/[…]); assay type: functional, organism-based
Mus musculus [13] = species: Mus musculus; experiment: Effect on Candida albicans nephritis and Meningitis in Immunosuppressed Mice brain; assay type: functional
How it was run: (§2)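 Immunosuppressed CD-1 female mice (10/group) given cyclophosphamide ip, 160 and 40 mg/kg on days -4 and -1; C. albicans 5 × 10^4 cfu/mouse iv via lateral tail vein. Sc dosing of 20 or 50 mg/kg in sesame oil at 3, 7, 24, 30 h post-inoculation; sulfamethoxazole 200 mg/kg ip in D5W given 1 h before each dose. Kidney and brain cultured at 48 h; log cfu/g tissue.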

Mus musculus [14] = species: Mus musculus; experiment: Effect on Candida albicans nephritis and Meningitis in Immunosuppressed Mice kidney; assay type: functional; how it was run: as §2
MCF7 [15] = experiment: Cytotoxic Activity was evaluated against MCF-7 cells; assay type: functional, Homo sapiens; how it was run: as §1
Mus musculus [16] = experiment: Effect on life span of mice with intraperitoneally implanted P388 Leukemic cells; assay type: functional
How it was run: (§3)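 CDF-1 female mice (18–20 g, 5 or 8/group); P388 or P388/ADR cells implanted ip at 1 × 10^6 cells. Dosing began 24 h later; agents suspended in 0.5% carboxymethyl cellulose plus 1% Tween 80, given sc or ip qd × 10. Read-out was percent increase in life span.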

Mus musculus [17] = experiment: Effect on life span of mice with intraperitoneally implanted P388/ADR Leukemic cells; assay type: functional; how it was run: as §3
[18] = Tissue distribution of the in rat lung relative to plasma concentration of 1 mg/kg; relative concentration
[19] = Tissue distribution of the in rat brain relative to plasma concentration of 1 mg/kg; relative concentration
Mus musculus [20] = species: Mus musculus
A549 = experiment: Cytotoxic activity evaluated against A549 tumor cells; conditions: Homo sapiens
[21] = Relative concentration of compound in brain compared to concentration in plasma (0.4 ug/mL) at the time of tissue collection from mice; relative concentration; assay type: ADME, organism-based; conditions: mouse, read-out: Activity
[22] = Cytotoxic activity was evaluated against Daoy tumor cells; assay type: functional, cell-based; conditions: Homo sapiens; how it was run: as §1
[23] = Cytotoxic activity was evaluated against L tumor cells; assay type: functional, cell-based; conditions: Mus musculus; how it was run: as §1
Mus musculus [24] = experiment: Effect on life span of mice with intracranially implanted P388 Leukemic cells; assay type: functional
How it was run: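 CDF-1 female mice (18–20 g, 5 or 8/group); P388 leukemia, maintained by in vivo serial passage, implanted intracranially at 1 × 10^5 cells. Treatment started 24 h later; test agents suspended in 0.5% carboxymethyl cellulose plus 1% Tween 80, given sc or ip qd × 10. Read-out was percent increase in life span versus controls.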

P388 [25] = experiment: Cytotoxic activity was evaluated against P388D1 tumor cells; assay type: functional, cell-based; conditions: Mus musculus; how it was run: as §1
U-87 MG = experiment: Cytotoxic activity was evaluated against U87MG tumor cells; assay type: functional, cell-based, U-87MG ATCC; conditions: Homo sapiens; how it was run: as §1

Compound | MIC (Candida albicans) | Ki (Dihydrofolate reductase [1]) | Ki (Dihydrofolate reductase [2]) | IC50 (HCT-8) | further results
CC[C@]1(O)C[C@@H]2CN(CCc3c([nH]c4ccccc34)[C@@](C(=O)OC)(c3cc4c(cc3OC)N(C)[C@H]3[C@@](O)(C(=O)OC)[C@H](OC(C)=O)[C@]5(CC)C=CCN6CC[C@]43[C@@H]65)C2)C1 [VINBLASTINE] | – | – | – | – | Relative IC50 (KB [3]): 1.3; Relative IC50 (KB [4]): 2000; Relative IC50 (MCF7 [5]): 1; Relative IC50 (MCF7 [6]): 17500; Relative IC50 (MCF7 [7]): 0.5; Relative IC50 (KB 3-1): 1; Relative IC50 (P388 [8]): 19 nM; Relative IC50 (P388 [9]): 1; Relative IC50 (P388 [10]): 0.2 nM
CCC(C)(C)n1c(C)cc2c3c(N)nc(N)nc3ccc21 | 0.025 µg/mL (≈ 0.0882 µM) | 0.0071 nM | 0.0004 nM | 2.1 nM | –
Cc1cc2c3c(N)nc(N)nc3ccc2n1C | 0.1 µg/mL (≈ 0.44 µM) | – | 0.087 nM | 85 nM | –
CCc1cc2c3c(N)nc(N)nc3ccc2n1C(C)(C)C | > 0.1 µg/mL | – | – | 1.3 nM | –
Nc1nc(=O)c2c([nH]1)NCC(CNc1ccc(C(=O)N[C@@H](CCC(=O)O)C(=O)O)cc1)N2C=O (some centres not stated) [LEUCOVORIN] | – | – | – | – | Infection score (Mus musculus [11]): 3; No. of mice infected /total (Mus musculus [12]): Number of mice infected to tat of total number of mice ([…]/[…])
Nc1nc(N)c2c(ccc3[nH]ccc32)n1 | 0.8 µg/mL (≈ 4.02 µM) | 23 nM | 1 nM | 1450 nM | –
CCCCc1cc2c3c(N)nc(N)nc3ccc2n1C(C)(C)C | > 0.1 µg/mL | 0.38 nM | – | 52 nM | –
Cc1cc(NS(=O)(=O)c2ccc(N)cc2)no1 [SULFAMETHOXAZOLE] | – | – | – | – | Log cfu/g of tissue (Mus musculus [13]): 4.7; Log cfu/g of tissue (Mus musculus [14]): 7.3
CC(C)(C)c1cc2c(ccc3nc(N)nc(N)c32)[nH]1 | 0.05 µg/mL (≈ 0.196 µM) | 0.12 nM | < 0.002 nM | 3.3 nM | –
CC(C)c1cc2c(ccc3nc(N)nc(N)c32)[nH]1 | 0.05 µg/mL (≈ 0.207 µM) | 0.16 nM | 0.01 nM | – | –
COc1cccc2c1C(=O)c1c(O)c3c(c(O)c1C2=O)C[C@@](O)(C(=O)CO)C[C@@H]3O[C@H]1C[C@H](N)[C@H](O)[C@H](C)O1 [DOXORUBICIN] | – | – | – | – | Relative IC50 (KB [3]): 1.6; Relative IC50 (KB [4]): 61; Relative IC50 (MCF7 [6]): 200; Relative IC50 (MCF7 [7]): 1.5; Relative IC50 (MCF7 [15]): 1; Relative IC50 (KB 3-1): 1; Increase in life-span (Mus musculus [16]): 130%; Increase in life-span (Mus musculus [17]): 30%; Relative IC50 (P388 [8]): 28 nM; Relative IC50 (P388 [9]): 1; Relative IC50 (P388 [10]): 3.7 nM
Cc1nc(N)nc(N)c1-c1ccc(Cl)c(Cl)c1 [METOPRINE] | – | – | – | – | Kp [18]: 31; Kp [19]: 6.5
COc1cc(Cc2cnc(N)nc2N)cc(OC)c1OC | – | – | – | – | No. of mice infected /total (Mus musculus [20]): Partially active
CCC(CC)n1ccc2c3c(N)nc(N)nc3ccc21 | 0.001 µg/mL (≈ 0.00371 µM) | 0.22 nM | 0.0045 nM | 6 nM | IC50 (A549): 10 nM; Kp [21]: 10; IC50 [22]: 80 nM; IC50 [23]: 2.2 nM; Increase in life-span (Mus musculus [24]): 55%; Increase in life-span (Mus musculus [16]): 80%; Log cfu/g of tissue (Mus musculus [14]): 6; IC50 (P388 [25]): 4.5 nM; IC50 (U-87 MG): 8 nM
Cn1ccc2c3c(N)nc(N)nc3ccc21 | 1.6 µg/mL (≈ 7.5 µM) | 25 nM | 0.23 nM | 580 nM | –

Continued, in another order:

MIC (Candida albicans) | Ki (Dihydrofolate reductase [1]) | Ki (Dihydrofolate reductase [2]) | IC50 (HCT-8) | Compound | further results
> 0.1 µg/mL | < 0.11 nM | 0.0004 nM | 4.4 nM | CCCc1cc2c3c(N)nc(N)nc3ccc2n1C(CC)CC | –
> 0.1 µg/mL | < 0.05 nM | 0.0001 nM | 0.75 nM | CCC(CC)n1c(C(C)C)cc2c3c(N)nc(N)nc3ccc21 | –
0.1 µg/mL (≈ 0.414 µM) | 1.3 nM | 0.029 nM | 8 nM | CCc1cc2c3c(N)nc(N)nc3ccc2n1C | –
0.1 µg/mL (≈ 0.353 µM) | < 0.05 nM | 0.0001 nM | 0.82 nM | CCc1cc2c3c(N)nc(N)nc3ccc2n1C(C)CC (configuration not stated) | –
0.1 µg/mL (≈ 0.371 µM) | 0.33 nM | < 0.002 nM | 1.4 nM | CCn1c(C(C)C)cc2c3c(N)nc(N)nc3ccc21 | –
0.2 µg/mL (≈ 0.783 µM) | 0.33 nM | 0.01 nM | 0.59 nM | CCc1cc2c3c(N)nc(N)nc3ccc2n1CC | –
0.05 µg/mL (≈ 0.168 µM) | < 0.06 nM | 0.0002 nM | 1.3 nM | CC(C)n1c(C(C)(C)C)cc2c3c(N)nc(N)nc3ccc21 | –
0.1 µg/mL (≈ 0.336 µM) | < 0.06 nM | 0.0002 nM | 0.57 nM | CCc1cc2c3c(N)nc(N)nc3ccc2n1C(CC)CC | –
0.025 µg/mL (≈ 0.0979 µM) | 0.22 nM | 0.0064 nM | 7.4 nM | Cc1cc2c3c(N)nc(N)nc3ccc2n1C(C)C | –
0.1 µg/mL (≈ 0.371 µM) | 0.65 nM | 0.024 nM | 3.1 nM | CCCc1cc2c3c(N)nc(N)nc3ccc2n1CC | –
